Experimental findings from ChEMBL document CHEMBL1135509 (J Med Chem, 2002) are described below.

In general, Ki refers to a dissociation constant, usually derived from enzyme kinetics or from competition with a known ligand.

In experiment [1] the target is T1, Sodium-dependent dopamine transporter (Rattus norvegicus, UniProt P23977). The experiment in a line: Inhibition of high affinity uptake of [3H]-DA by dopamine transporter in nerve endings obtained from rat brain. The method, boiled down: (§1)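 Reuptake inhibition reported as Ki; values are mean ± standard error of at least three experiments.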
The target in experiment [2] is Norepinephrine transporter (Rattus norvegicus, UniProt Q9WTR4). The experiment in a line: Inhibition of high affinity uptake of [3H]NE by norepinephrine transporter in nerve endings obtained from rat brain. The gist of the method:
as §1

Experiment [3] deals with Monoamine transporters; serotonin & dopamine (Rattus norvegicus) (UniProt P31652+P23977). Kind of experiment: Ratio of Ki at 5-HT transporter and Ki at dopamine transporter. In kind it is protein assay. The method, boiled down:
(§2)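 Selectivity ratio calculated from Ki values measured in the monoamine reuptake assays, each Ki being the mean ± standard error of at least three experiments.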

Experiment [4] addresses Monoamine transporters; Norepininephrine & dopamine (Rattus norvegicus) (UniProt P23977+Q9WTR4). The experiment in a line: Ratio of Ki at norepinephrine transporter and Ki at dopamine transporter. In kind it is protein assay. The gist of the method:
as §2

The target in experiment [5] is Monoamine transporters; Norepinephrine & serotonin (Rattus norvegicus) (UniProt P31652+Q9WTR4). Kind of experiment: Ratio of Ki at norepinephrine transporter and Ki at 5-HT transporter. In kind it is protein assay. The method, boiled down:
as §2

For experiment [6], the target named is Sodium-dependent serotonin transporter (Rattus norvegicus, UniProt P31652). The experiment in a line: Inhibition of high affinity uptake of [3H]5-HT by serotonin transporter in nerve endings obtained from rat brain. The gist of the method: as §1
Experiment [7] has as its target T1, Sodium-dependent dopamine transporter. The experiment in a line: 373 Ability to inhibit high affinity uptake of [3H]DA using rat nerve endings obtained from brain regions enriched in dopamine transporter. The method, boiled down:
as §1

Sequence of Norepinephrine transporter (Q9WTR4 whole entry): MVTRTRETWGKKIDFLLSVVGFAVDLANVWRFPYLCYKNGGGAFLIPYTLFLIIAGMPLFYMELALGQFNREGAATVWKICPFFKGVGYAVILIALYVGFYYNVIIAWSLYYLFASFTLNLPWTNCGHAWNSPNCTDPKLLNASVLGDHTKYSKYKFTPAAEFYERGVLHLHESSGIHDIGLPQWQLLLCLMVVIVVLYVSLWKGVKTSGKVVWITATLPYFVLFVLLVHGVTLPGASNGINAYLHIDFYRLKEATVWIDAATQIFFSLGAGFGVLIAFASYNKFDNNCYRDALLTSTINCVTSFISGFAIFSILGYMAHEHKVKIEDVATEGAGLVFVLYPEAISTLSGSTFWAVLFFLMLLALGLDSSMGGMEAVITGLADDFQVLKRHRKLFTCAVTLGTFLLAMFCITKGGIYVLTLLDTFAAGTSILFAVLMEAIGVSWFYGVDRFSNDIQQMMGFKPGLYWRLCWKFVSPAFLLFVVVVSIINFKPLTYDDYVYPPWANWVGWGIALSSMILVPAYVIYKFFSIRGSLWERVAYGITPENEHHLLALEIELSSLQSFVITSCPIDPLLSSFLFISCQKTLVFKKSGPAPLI
Sequence of Monoamine transporters; serotonin & dopamine (Rattus norvegicus) (P23977 whole entry, looked up): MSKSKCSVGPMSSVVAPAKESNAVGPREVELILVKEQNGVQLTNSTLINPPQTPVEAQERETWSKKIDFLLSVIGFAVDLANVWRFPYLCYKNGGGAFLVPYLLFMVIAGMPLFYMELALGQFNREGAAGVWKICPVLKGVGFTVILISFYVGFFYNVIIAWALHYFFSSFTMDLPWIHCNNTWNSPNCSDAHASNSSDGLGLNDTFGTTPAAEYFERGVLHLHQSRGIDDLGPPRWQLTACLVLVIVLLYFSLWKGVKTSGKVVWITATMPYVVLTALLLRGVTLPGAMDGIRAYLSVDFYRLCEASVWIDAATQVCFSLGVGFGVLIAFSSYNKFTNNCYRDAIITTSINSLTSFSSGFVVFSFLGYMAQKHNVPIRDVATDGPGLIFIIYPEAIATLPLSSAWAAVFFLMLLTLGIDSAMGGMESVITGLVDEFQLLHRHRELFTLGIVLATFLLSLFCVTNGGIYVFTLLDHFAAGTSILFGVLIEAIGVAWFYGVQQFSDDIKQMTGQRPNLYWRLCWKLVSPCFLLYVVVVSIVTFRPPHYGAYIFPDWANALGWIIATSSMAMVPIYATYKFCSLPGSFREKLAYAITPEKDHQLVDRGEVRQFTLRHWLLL
Sequence of Monoamine transporters; serotonin & dopamine (Rattus norvegicus) (P31652 whole entry, looked up): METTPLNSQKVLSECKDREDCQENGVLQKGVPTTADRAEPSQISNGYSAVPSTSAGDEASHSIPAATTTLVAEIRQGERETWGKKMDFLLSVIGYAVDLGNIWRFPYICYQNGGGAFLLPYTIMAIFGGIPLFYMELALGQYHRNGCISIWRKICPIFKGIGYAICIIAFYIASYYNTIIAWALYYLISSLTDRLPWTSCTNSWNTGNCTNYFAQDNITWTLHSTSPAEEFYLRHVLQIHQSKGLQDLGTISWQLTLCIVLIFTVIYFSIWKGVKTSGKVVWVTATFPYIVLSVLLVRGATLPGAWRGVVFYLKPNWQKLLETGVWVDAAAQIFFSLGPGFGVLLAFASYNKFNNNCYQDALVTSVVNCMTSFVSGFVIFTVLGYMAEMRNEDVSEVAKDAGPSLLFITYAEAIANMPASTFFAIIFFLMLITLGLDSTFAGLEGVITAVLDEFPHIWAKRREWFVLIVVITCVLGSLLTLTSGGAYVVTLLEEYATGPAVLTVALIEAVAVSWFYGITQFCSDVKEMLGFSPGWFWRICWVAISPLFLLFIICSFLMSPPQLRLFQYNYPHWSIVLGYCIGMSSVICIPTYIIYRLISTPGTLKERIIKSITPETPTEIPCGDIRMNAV
T1 sequence (P23977 whole entry): as the sequence (P23977 whole entry, looked up) above
Sequence of Sodium-dependent serotonin transporter (P31652 whole entry): as the sequence (P31652 whole entry, looked up) above

As for `Cc1noc(C2CN(C)CC[C@@H]2c2ccc(Cl)cc2)n1` (some centres not stated), the Ki in experiment [1] was found to be 187 nM; in experiment [2], 256 nM; in experiment [6], 5960 nM. Besides, the figures for the Ratio in experiment [3], in experiment [4] and in experiment [5] were 31.8, 1.37 and 0.04, respectively.

Regarding `COC(=O)C1CN(CCCF)CC[C@@H]1c1ccc(Cl)cc1` (some centres not stated), the Ki was 4280 nM in experiment [1], 335 nM in experiment [2] and > 10000 nM in experiment [6]. In addition, the Ratio in experiment [3] is > 2.3; in experiment [4] it was 0.08; in experiment [5] it was < 0.03.

`COC(=O)[C@H]1CN(CCc2ccccc2)CC[C@@H]1c1ccc(Cl)cc1`: the Ki in experiment [1] amounted to 1080 nM; in experiment [2], 142 nM; in experiment [6], 2890 nM. Moreover, the Ratio turned out to be 2.68 in experiment [3], 0.13 in experiment [4] and 0.05 in experiment [5].

With `CN1CC[C@H](c2ccc(Cl)cc2)[C@@H](CO)C1`, the Ki in experiment [1] worked out at 497 nM; in experiment [2] it was 198 nM; in experiment [6], 1550 nM. Further, the results for the Ratio in experiment [3], in experiment [4] and in experiment [5] were 3.12, 0.4 and 0.13, respectively.

For `COC(=O)C1CN(S(=O)(=O)c2ccccc2)CC[C@@H]1c1ccc(Cl)cc1` (some centres not stated), the results for the Ki in experiment [2] and in experiment [6] were 16100 nM and 36100 nM, respectively. Besides, the Ratio is 1.85 in experiment [3], 0.83 in experiment [4] and 0.45 in experiment [5].

Consider `CCOC(=O)CCN1CC[C@H](c2ccc(Cl)cc2)C(C(=O)OC)C1` (some centres not stated), for which the Ki in experiment [1] was > 10000 nM; in experiment [2] it was 2100 nM; in experiment [6], > 10000 nM. Besides, the Ratio in experiment [4] and in experiment [5] was < 0.21 each time.

As to `COC(=O)C1CN(CCC(c2ccccc2)c2ccccc2)CC[C@@H]1c1ccc(Cl)cc1` (some centres not stated), the Ki turned out to be 4290 nM in experiment [1], 4340 nM in experiment [2] and 2690 nM in experiment [6]. The Ratio in experiment [3] worked out at 0.63; in experiment [4], 1.01; in experiment [5], 1.61.

For the compound `COC(=O)[C@@H]1CN(Cc2ccccc2)CC[C@@H]1c1ccc(Cl)cc1`, the values for the Ki in experiment [1], in experiment [2] and in experiment [6] were 3280 nM, 2980 nM and 2190 nM, respectively. Besides, the Ratio in experiment [3] was determined as 0.67; in experiment [4], 0.91; in experiment [5], 1.36.

Regarding `COC(=O)C1CN(CCCc2ccccc2)CC[C@@H]1c1ccc(Cl)cc1` (some centres not stated), the Ki was found to be 810 nM in experiment [1], 488 nM in experiment [2] and 3270 nM in experiment [6]. The figures for the Ratio in experiment [3], in experiment [4] and in experiment [5] were 4.04, 0.6 and 0.15, respectively.

Turning to `OCC1CNCC[C@@H]1c1ccc(Cl)cc1` (some centres not stated), the inhibition constant (Ki) was found to be 836 nM in experiment [1], 69 nM in experiment [2] and 239 nM in experiment [6]. Moreover, the Ratio in experiment [3] was 0.29; in experiment [4], 0.08; in experiment [5] it was 0.29.

For the compound `COC(=O)C1CN(C(C)C)CC[C@@H]1c1ccc(Cl)cc1` (some centres not stated), the figures for the Ki in experiment [1], in experiment [2] and in experiment [6] were 6980 nM, 1840 nM and 3740 nM, respectively. In addition, the results for the Ratio in experiment [3], in experiment [4] and in experiment [5] were 0.54, 0.26 and 0.49, respectively.

With `COC(=O)C1CNCC[C@@H]1c1ccc(Cl)cc1` (some centres not stated), the Ki in experiment [1] is 279 nM; in experiment [2] it was 7.9 nM; in experiment [6] it was 434 nM. For the same compound, the Ratio turned out to be 1.56 in experiment [3], 0.03 in experiment [4] and 0.02 in experiment [5].

Take `COC(=O)C1CN(CCCCl)CC[C@@H]1c1ccc(Cl)cc1` (some centres not stated): the Ki in experiment [1] was 3150 nM; in experiment [2], 441 nM; in experiment [6] it was > 10000 nM. Further, the Ratio in experiment [3] is > 3.17; in experiment [4], 0.14; in experiment [5], < 0.04.

For the compound `Cc1noc(C2CNCC[C@@H]2c2ccc(Cl)cc2)n1` (some centres not stated), the Ki in experiment [7] was found to be 189 nM; in experiment [2] it was 34 nM; in experiment [6] it was 373 nM. Moreover, the Ratio in experiment [3] was found to be 1.97; in experiment [4], 0.18; in experiment [5], 0.09.

Consider `COC(=O)C1CN(C(C)=O)CC[C@@H]1c1ccc(Cl)cc1` (some centres not stated), for which the Ki in experiment [1], in experiment [2] and in experiment [6] was > 10000 nM in each case.

Take `COC(=O)C1CN(Cc2ccc(O)cc2)CC[C@@H]1c1ccc(Cl)cc1` (some centres not stated): the figures for the Ki in experiment [1], in experiment [2] and in experiment [6] were 1620 nM, 1080 nM and 2650 nM, respectively. The Ratio in experiment [3] was found to be 1.64; in experiment [4], 0.67; in experiment [5], 0.41.

With `COC(=O)[C@@H]1CN(CCc2ccccc2)CC[C@@H]1c1ccc(Cl)cc1`, the Ki in experiment [1] amounted to 1020 nM; in experiment [2] it was 233 nM; in experiment [6], 1880 nM. For the same compound, the Ratio in experiment [3] was 1.84; in experiment [4], 0.23; in experiment [5], 0.12.
